Source: PubChem BioAssay
rCAG binder = molecules binding r(CAG) RNA repeats. r(CAG) RNA repeat, TO-PRO-1 dye displacement fluorescence. inhibition, % at 3 µM. actives 1.3% (n = 370,000). AID 651821;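 active means inhibition above the plate cutoff, the mean of all test compounds on that plate plus 3 SD, cut at about 35% in these data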;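 further: 0% = DMSO alone and 100% = 100 µM mitoxantrone as full dye displacement; higher means more dye released from RNA so lower well fluorescence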
V-ATPase pHluor = regulators of yeast V-ATPase proton transport. S. cerevisiae, pHLuorin cytosolic pH fluorescence. response, % at 10 µM. actives 0.37% (n = 350,000); in the data active means response mostly above about 7.3%, no sharp cut-off; inactive means mostly below about 5.4%; further: actives read high
T cell HTS = T cell immune modulators affecting CD8 T cell-vesicle binding; 2C CD8+ T cell-vesicle binding, flow cytometry; hits give low values; response (vesicle binding), % at 7 µM; actives 0.068% (n = 330,000);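 active means response, share of CD8 T cells binding vesicles, and their 90th percentile fluorescence all below set limits, cut at about 80% in these data, passing the limit was not always enough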;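 further: values below 100% mean blocked vesicle binding to the CD8+ T cells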
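Test system: purified 2C TCR transgenic mouse naive CD8+ T cells. Probe or stimulus: QL9-peptide-loaded Drosophila micro-vesicles bearing Ld, ICAM-1 and B7-1. Incubation: binding step 1.5 h, 37 °C, antibody labelling 20 min, ice. Measured by: flow cytometry of vesicle-bound cells.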
Granule exo inh = blocks lytic granule exocytosis; TALL-104 LAMP-1 surface exposure, flow cytometry; cells stimulated with thapsigargin and PMA; inhibition, % at 10 µM; actives 0.66% (n = 360,000);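 active means inhibition above about 55%, limit read from the data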
MPTP inh = blocks calcium-induced mitochondrial swelling | inhibition, % at 10 µM | isolated mouse mitochondria, Ca2+ swelling absorbance, 30 min | actives 1.4% (n = 360,000) | AID 602449;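 active means inhibition of 50% or more, scaled per plate between neutral and stimulator controls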;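 further: 0% = DMSO wells given calcium and 100% = 1 mM EGTA wells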
B2AR ag = activates human beta-2 adrenergic receptor causing internalization | P07550 | Am2.2-beta2AR cells, FAP receptor internalization, flow cytometry | response, % (no concentration beside the values) | actives 0.43% (n = 340,000) | AID 504454;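 active means response above a set limit, near 3 SD of response in nonfluorescent compounds, cut at about 42% in these data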
Target sequence (P07550 whole entry, looked up): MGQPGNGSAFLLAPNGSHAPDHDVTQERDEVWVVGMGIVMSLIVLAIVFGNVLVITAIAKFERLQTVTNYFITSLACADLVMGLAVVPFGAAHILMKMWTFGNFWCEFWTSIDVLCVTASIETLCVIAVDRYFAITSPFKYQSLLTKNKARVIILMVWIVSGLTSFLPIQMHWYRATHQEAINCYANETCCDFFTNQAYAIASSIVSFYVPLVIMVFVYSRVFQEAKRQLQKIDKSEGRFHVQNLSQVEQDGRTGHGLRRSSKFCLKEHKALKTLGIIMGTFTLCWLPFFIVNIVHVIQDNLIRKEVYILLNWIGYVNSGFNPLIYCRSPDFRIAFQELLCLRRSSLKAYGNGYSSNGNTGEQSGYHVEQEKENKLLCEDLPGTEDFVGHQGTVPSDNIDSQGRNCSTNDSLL
rCAG bind conf = r(CAG) RNA repeat binding, confirmation | inhibition, % at 3 µM | actives 70% (n = 4,300) | shares compounds with rCAG binder | TO-PRO-1 dye displacement fluorescence;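 active means inhibition above a per-plate cutoff, the mean inhibition of sample wells plus 3 SD, cut at about 35% in these data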;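 further: loss of TO-PRO-1 fluorescence as compound displaces dye from 1x1 AA loop RNA; 0% = DMSO only wells and 100% = 100 µM mitoxantrone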
dCAG dye counter = disrupts DNA CAG TO-PRO-1 complex, flagging rCAG hits | d(CAG) DNA oligo TO-PRO-1 dye displacement, fluorescence | actives 94% (n = 4,300) | inhibition, % at 3 µM | shares compounds with rCAG binder | AID 652068;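 active means inhibition above its plate's cutoff, the mean test-well inhibition plus 3 SD, cut at about 4.8% in these data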;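 further: 0% = DNA dye mix with DMSO and 100% = 100 µM mitoxantrone; hits displace the dye from DNA and so lower well fluorescence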
An asterisk follows results filed as active; nt = no result shown. Only some compounds are listed: those with a hit (about 3.8% of all), similar ones and a draw of the others.

SMILES	rCAG binder	V-ATPase pHluor	T cell HTS	Granule exo inh	MPTP inh	B2AR ag	rCAG bind conf	dCAG dye counter
Cc1cccc(S(=O)(=O)Nc2nc3ccccc3nc2Nc2cccc(C(=O)O)c2)c1	53*	-2	300	3	0	5	57*	20*
Cc1cc(NC(=O)c2cccs2)n(-c2nc3ccccc3[nH]2)n1	9	-2	203	0	6	-11	nt	nt
O=C(CN1C(=O)N/C(=C\c2ccccc2OCc2ccc(C(=O)O)cc2)C1=O)Nc1ccc(F)cc1	59*	0	108	4	-2	5	43*	13*
COc1cccc(CNC(=O)[C@H]2CCCN2C(=O)[C@H]2CCCN2C(=O)c2c(F)cccc2F)c1	-1	nt	nt	nt	nt	nt	nt	nt
NS(=O)(=O)c1cccc(NS(=O)(=O)c2ccc(/C=C/C(=O)OCC(=O)c3ccc(Br)cc3)cc2)c1	15	-4	297	-4	1	-2	nt	nt
O=C(N/N=C/c1cccc(F)c1)c1ccc(Cl)cc1	-4	2	149	0	0	5	nt	nt
O=c1nc2ccc(Cl)cn2c2ccc(S(=O)(=O)N3CCCCC3)cc12	41*	-2	419	-4	-1	-10	8	4.4*
O=C(CCc1ccccc1)N[C@H]1[C@H](OC(=O)c2ccco2)CCC[C@]12C(=O)N(Cc1ccccc1)c1ccccc12	8	nt	nt	nt	nt	nt	nt	nt
O=C(NCc1ccccc1)c1c[nH]c2ccc(F)cc2c1=O	3	-1	487	-1	1	-5	nt	nt
COc1cccc(-c2ccc3c(c2)[C@@H]2C[C@H]4[C@@H](CN2CC3)[C@H](C)ON4C)c1	4	nt	nt	nt	nt	nt	nt	nt
O=C(Cc1ccccc1Cl)NCCN1C(=O)C2C3C=CC(C3)C2C1=O (stereo not drawn)	4	nt	nt	nt	nt	nt	nt	nt
C=CCN(CC#CC(=C)C)CC1CC1	0	nt	nt	nt	nt	nt	nt	nt
COc1cc(/C=N/NC(=O)Cc2nnc(NC(=O)c3ccccc3)s2)ccc1O	38*	-3	112	-11	1	-4	15	7.5*
Cc1ccc(N2NC(=O)/C(=C\c3cc4c(cc3[N+](=O)[O-])OCO4)C2=O)cc1C	64*	-4	449	14	8	13	45*	18*
C#CCOCCOCCOCCNc1nc(N2CCN(C(=O)[C@H](CCCN=C(N)N)n3cc(C(N)[C@H](C)CC)nn3)CC2)nc(N2CCN(C(=O)[C@H](CCCN=C(N)N)n3cc(C(N)[C@@H](C)CC)nn3)CC2)n1 (stereo partly drawn)	nt	1	309	-1	-4	-15	nt	nt
CCCCOc1ccc(NS(=O)(=O)c2ccc(-n3cnnn3)cc2)cc1	10	1	169	0	0	-9	nt	nt
C=CCn1c(CSCc2ccc(Cl)cc2Cl)nnc1SCC(=O)Nc1ccc(C(=O)O)cc1	36*	-2	53	-2	3	-6	53*	16*
Cc1ccc(Sc2ccc(S(=O)(=O)Nc3ccc(CC(=O)O)cc3)cc2)cc1C	52*	0	423	-3	-2	1	44*	14*
CCc1nnc(NS(=O)(=O)c2ccc(NC(=O)c3ccc(C#N)cc3)cc2)s1	36*	-6	228	15	-1	14	21	4
O=C(O)C/C(=C\c1cccc(NC(=O)c2ccccc2Cl)c1)c1nc2ccccc2s1	54*	1	250	1	6	9	57*	24*
O=C(O)/C=C\c1cn(-c2ccccc2)nc1-c1cc2ccccc2o1	72*	-2	219	5	-1	-15	62*	22*
O=C(Nc1ccncc1)c1ccc(Br)cc1	0	7	539	3	0	1	nt	nt
COc1ccc(-c2nnc3n2N=C(c2cccc([N+](=O)[O-])c2)CS3)cc1	9	nt	nt	nt	nt	nt	nt	nt
CCOc1ccc(S(=O)(=O)N2CCNC(=O)C2)cc1	54*	11	240	13	-1	4	3	1
CCOC(=O)[C@@]12CCC3=C1N(CCC3)C(=O)[C@H](CC(=O)N1CCOCC1)C2	1	nt	nt	nt	nt	nt	nt	nt
SMILES	rCAG binder	V-ATPase pHluor	T cell HTS	Granule exo inh	MPTP inh	B2AR ag	rCAG bind conf	dCAG dye counter
CC1=C(C(=O)OCc2ccccc2)C(c2ccccc2OS(=O)(=O)c2ccc(C)cc2)NC(=O)N1CCCC(=O)O (stereo not drawn)	35*	nt	244	nt	nt	nt	62*	21*
COc1ccc(C=NNC(=O)c2ccccc2NS(=O)(=O)c2cccs2)cc1O	36*	2	335	0	-1	14	37*	10*
CCc1ccc(Nc2nnc(SCC(=O)NC(=O)c3cccn3C)s2)cc1	8	3	297	3	8	5	nt	nt
O=C(O)c1cccc(NC(=S)N/N=C/c2ccccc2OCc2cccc(Br)c2)c1	77*	-1	nt	-1	19	13	79*	45*
CCN(CC)S(=O)(=O)c1ccc(C(=O)OCC(=O)c2ccc3c(c2)NC(=O)CO3)cc1	9	-5	163	0	2	1	nt	nt
CCOC(=O)c1c(-c2ccccc2Cl)csc1NC(=O)CSc1nc(C)cc(=O)[nH]1	38*	0	415	6	43	9	45*	15*
O=C(O)c1ccc(NS(=O)(=O)c2ccc3c(c2)C2C=CCC2C(c2ccccc2F)N3)cc1 (stereo not drawn)	88*	-2	nt	0	2	5	61*	27*
CCCC[C@H]1C2CC(OC(=O)Nc3cc(C)cc(C)c3)C(C2)[C@H]2CCCCN21 (stereo partly drawn)	4	nt	nt	nt	nt	nt	nt	nt
Cn1cc(CNCc2cn[nH]c2-c2ccc(F)cc2)c(-c2ccc3c(c2)OCCO3)n1	-1	-2	188	-1	2	-3	nt	nt
CC(C)n1nnnc1C1(C)CSCC(=O)N1Cc1cccc(F)c1 (stereo not drawn)	7	nt	nt	nt	nt	nt	nt	nt
CN(C)C(=O)c1cc(C(=O)c2ccc(F)cc2Cl)c[nH]1	3	-3	246	1	0	12	nt	nt
CC(C)(C)c1ccc(S(=O)(=O)NC(=O)C2(C)CCN2C(=O)CC2CCCC2)cc1 (stereo not drawn)	37*	nt	nt	2	0	nt	22	3
Cc1cccc(/C=C/C(=O)c2cc(Br)ccc(=O)c2O)c1	45*	11	836	5	-19	30	56*	24*
Cc1noc(NS(=O)(=O)c2ccc(NC(=O)c3ccccc3NS(=O)(=O)c3ccc(F)cc3)cc2)c1C	68*	0	275	-1	-2	-2	56*	21*
